In ChEMBL document CHEMBL1129531, “2-substituted piperazines as constrained amino acids. Application to the synthesis of potent, non carboxylic acid inhibitors of farnesyltransferase” (J Med Chem, 1996):
Values after ≈ are worked out from the molar mass of the structure shown.

Key:
[1] = test system: Rat1; assay: Highest nontoxic concentration in RAT1 cells; assay type: functional
Outline: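 Cultured RAT1 cells; viability assessed by viable staining with MTT. Value is the highest nontoxic concentration, i.e. the concentration compatible with ≥90% cell survival.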

[2] = Inhibition of human Geranylgeranyl transferase type I
Outline: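 Recombinant human GGTase I. IC50 reported ±SEM with the number of determinations given.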

[3] = Inhibition of anchorage-independent growth of ras-transformed cells in soft agar; assay type: functional
Outline: (§1)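 RAT1 cells transformed with v-ras or v-raf were grown in soft agar with compound. MIC is the minimum concentration reducing the size and number of colonies relative to vehicle-treated control. A v-mos-transformed cell line served as control, tested up to 2.5 µM.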

[4] = molecular target: Protein farnesyltransferase (Homo sapiens, UniProt P49354+P49356); assay: Inhibition of [3H]FPP incorporation into Ha-Ras by Farnesyltransferase; assay type: protein-complex assay
Outline: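 Recombinant human Ha-Ras protein as acceptor, with [³H]FPP as farnesyl donor. Read-out is FTase-catalyzed radiolabel incorporation into Ha-Ras. IC50 is the concentration giving 50% inhibition, reported ±SEM with the number of determinations given.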

[5] = molecular target: Protein farnesyltransferase (Rattus norvegicus, UniProt Q02293+Q04631); assay: Inhibition of post-traslational processing of Ras protein in RAT1 cell line; assay type: functional, cell-based
Outline: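 RAT1 cells transformed with viral Ha-ras were incubated with compound for 24 h, then lysed. Ras was immunoprecipitated and resolved by denaturing gel electrophoresis to detect inhibition of post-translational processing (farnesylation). IC50 derived.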

[6] = molecular target: Geranylgeranyl transferase type I (Bos taurus, UniProt P29702+Q5EAD5); assay: Inhibition of bovine Geranylgeranyl transferase type I; assay type: protein-complex assay
Outline: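 Type-I GGTase from bovine source. IC50 reported ±SEM with the number of determinations given.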

[7] = Inhibition of anchorage-independent growth of raf-transformed cells in soft agar; assay type: functional; outline: as §1

SMILES | IC50 [2] [nM] | MIC [3] [µM] | IC50 [4] [nM] | IC50 [5] [nM] | IC50 [6] [nM] | MIC [7] [µM] | CTE [1] [µM]
CCCC[C@H]1CN(C(=O)c2cccc3ccccc23)CCN1C[C@@H](N)CS |  | 10 (≈ 3.86 µg/mL) | 1 | 500 | 160 | > 10 | 10
CCCC[C@H]1CN(C(=O)c2ccccc2)CCN1C[C@@H](N)CS |  |  | 24 |  |  |  | 
CC[C@H]1CN(C(=O)c2cccc(C)c2C)CCN1C[C@@H](N)CS |  |  | 68 |  |  |  | 

More lines, main results first:

IC50 [2] [nM] | MIC [3] [µM] | IC50 [4] [nM] | IC50 [5] [nM] | IC50 [6] [nM] | MIC [7] [µM] | SMILES | CTE [1] [µM]
3900 | 2.5 (≈ 1.03 µg/mL) | 1 | 500 |  |  | N[C@@H](CS)CN1CCN(C(=O)c2cccc3ccccc23)C[C@@H]1CCOC1CC1 | 25
 | 10 (≈ 3.88 µg/mL) | 3 | 500 | 10000 | > 50 | COCC[C@H]1CN(C(=O)c2cccc3ccccc23)CCN1C[C@@H](N)CS | >100
 |  | 5 |  | 360 |  | CCCC[C@H]1CN(C(=O)c2cccc(C)c2C)CCN1C[C@@H](N)CS | 
 |  | 160 |  | 2800 |  | Cc1cccc(C(=O)N2CCN(C[C@@H](N)CS)CC2)c1C | 
